What all share (type): functional
For assay [1], the system named is Trichostrongylus colubriformis. Kind of assay: Anthelmintic activity against levamisole-resistant Trichostrongylus colubriformis isolate by larva development assay. A digest of the protocol:
(§1)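 Larval development assay: test compounds were embedded in an agar-based nutritive medium that supports development from eggs to third-stage larvae (L3). Plates were incubated for 6 days at 28 °C and 80% relative humidity, and egg hatching and larval development were recorded. Values are means of three experiments.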

For assay [2], the system named is Haemonchus contortus. As to the kind of experiment: Anthelmintic activity against Haemonchus contortus infected in gerbils assessed as reduction in worm count at 3.2 mg/kg, po. Set-up: scale not given: the % may be the effect or the level left. Put shortly: (§2)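 Gerbils (Meriones unguiculatus) were artificially infected with H. contortus larvae 6 days, or T. colubriformis larvae 5 days, before treatment. They were then dosed orally or subcutaneously, and controls received a placebo formulation. Three days post-treatment the animals were sacrificed and dissected for worm recovery.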

The test system of assay [3] is Trichostrongylus colubriformis. As to the kind of experiment: Anthelmintic activity against Trichostrongylus colubriformis infected in gerbils assessed as reduction in worm count at 3.2 mg/kg, po. Set-up: scale not given: the % may be the effect or the level left. A digest of the protocol:
as §2

Assay [4] relates to Haemonchus contortus. As to the kind of experiment: Anthelmintic activity against benzimidazole-resistant Haemonchus contortus isolate by larva development assay. Put shortly: as §1

Regarding `CC(C#N)(COc1cc(Cl)ccc1Cl)NC(=O)c1ccc(OC(F)(F)F)cc1` (centres undefined), the figures for the EC100 (in assay [1]; with Haemonchus contortus [4]) were 0.032 ppm and 0.01 ppm, respectively. The Activity in the assay on Haemonchus contortus [2] stood at 68%; in assay [3] it was 89%.

The values above are taken from ChEMBL document CHEMBL1145606, “Discovery of amino-acetonitrile derivatives, a new class of synthetic anthelmintic compounds” (2008).
